Measured values published in ChEMBL document CHEMBL4425095, “Novel Cephalosporins Selectively Active on Nonreplicating Mycobacterium tuberculosis” (J Med Chem, 2016).
Converted amounts (≈) assume the structure as drawn.

Key:
Type in all cases: functional
[1] = tested on: Mycobacterium tuberculosis; test: Antimycobacterial activity against replicating Mycobacterium tuberculosis mc2 6220 harboring panCD/lysA deletion mutant by two-fold serial dilution method
How it was run: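 M. tuberculosis mc26220 in replicating medium supplemented with glycerol (final 0.5%), OADC, casamino acids 0.05%, lysine 240 μg/mL and pantothenate 24 μg/mL. Exposed to 2-fold serially diluted compound from DMSO. OD580 read after 7 days at 20% O2, 5% CO2. Reported as MIC90.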

[2] = tested on: Mycobacterium tuberculosis; test: Antimycobacterial activity against non-replicating Mycobacterium tuberculosis mc2 6220 harboring panCD/lysA deletion mutant incubated for 7 days measured at OD580 = 0.1 by two-fold serial dilution method
How it was run: (§1)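 M. tuberculosis mc26220 washed twice in PBS-tyloxapol and resuspended in Sauton's-based nonreplicating medium (pH 5.0, butyrate 0.05%, BSA, tyloxapol, lysine, pantothenate, 0.5 mM NaNO2). Incubated at 1% O2, 5% CO2 with 2-fold serially diluted compound from DMSO. After 3 days, diluted 5-fold in fresh replicating medium for outgrowth at 20% O2. Reported as MIC90.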

[3] = tested on: Mycobacterium tuberculosis; test: Antimycobacterial activity against non-replicating Mycobacterium tuberculosis mc2 6220 harboring panCD/lysA deletion mutant incubated for 7 days measured at OD580 = 0.01 by two-fold serial dilution method; how it was run: as §1

Structure (SMILES) | MIC90 [1] [µg/mL] | MIC90 [2] [µg/mL] | MIC90 [3] [µg/mL]
CCCCOc1ccc(CCC(=O)N[C@@H]2C(=O)N3C(c4nc(CCC)no4)=C(C)CS[C@H]23)cc1 | >100 | 0.76 (≈ 1.57 µM) | 0.47 (≈ 0.97 µM)
CCSC(=O)N[C@@H]1C(=O)N2C(c3nc(C)no3)=C(C)CS[C@H]12 | >100 | 1.84 (≈ 5.4 µM) | 
CCCc1noc(C2=C(C)CS[C@@H]3[C@H](NC(=O)CCc4ccc(F)cc4)C(=O)N23)n1 | >100 | 0.91 (≈ 2.11 µM) | 0.48 (≈ 1.11 µM)
CCCc1noc(C2=C(C)CS[C@@H]3[C@H](NC(=O)CCc4ccc(Cl)cc4)C(=O)N23)n1 | >100 |  | 
CCC(C)OC(=O)C1=C(C)CS[C@@H]2[C@H](NC(=O)CCc3ccc(OC)cc3)C(=O)N12 (some centres undefined) | >100 | 2.95 (≈ 6.82 µM) | 1.57 (≈ 3.63 µM)
CC1=C(C(N)=O)N2C(=O)[C@@H](NC(=O)COc3ccccc3)[C@H]2SC1 | >100 | >100 | 59.68 (≈ 172 µM)
CCCCOC(=O)C1=C(C)CS[C@@H]2[C@H](NC(=O)CCc3ccccc3)C(=O)N12 | >100 | <0.24 | 0.21 (≈ 0.522 µM)
CCCc1noc(C2=C(C)CS[C@@H]3[C@H](NC(=O)c4ccc(Cl)cc4)C(=O)N23)n1 | >100 | 2.28 (≈ 5.44 µM) | 1.06 (≈ 2.53 µM)
CCCOC(=O)C1=C(C)CS[C@@H]2[C@H](NC(=O)COc3ccc(OC)cc3)C(=O)N12 | >100 | 0.81 (≈ 1.93 µM) | 0.39 (≈ 0.927 µM)
C=CC1=C(C(=O)O)N2C(=O)[C@@H](NC(=O)/C(=N\O)c3csc(N)n3)[C@H]2SC1 | 4.11 (≈ 10.4 µM) | >100 | 77.84 (≈ 197 µM)
CCCCOC(=O)C1=C(C)CS[C@@H]2[C@H](NC(=O)CCc3ccc(OC)cc3)C(=O)N12 | >100 | 0.26 (≈ 0.601 µM) | 0.24 (≈ 0.555 µM)
CC1=C(C(=O)O)N2C(=O)[C@@H](NC(=O)Cc3ccc(Cl)cc3)[C@H]2SC1 | 81.38 (≈ 222 µM) | >36.68 | >36.68
CCOC(=O)C1=C(C)CS[C@@H]2[C@H](NC(=O)COc3ccc(OC)cc3)C(=O)N12 | 47.1 (≈ 116 µM) | 0.89 (≈ 2.19 µM) | 0.53 (≈ 1.3 µM)
CC1=C(c2nc(C)no2)N2C(=O)[C@@H](NC(=O)OCC(Cl)(Cl)Cl)[C@H]2SC1 | >100 | 0.92 (≈ 2.15 µM) | 0.46 (≈ 1.08 µM)
CC1=C(c2nc(C)no2)N2C(=O)[C@@H](NC(=O)COc3ccc(Cl)cc3)[C@H]2SC1 | >100 | 1.72 (≈ 4.09 µM) | 1.2 (≈ 2.85 µM)
CCCCOC(=O)C1C(C)=CS[C@@H]2[C@H](NC(=O)COc3ccccc3)C(=O)N12 (some centres undefined) | >100 | 1.28 (≈ 3.16 µM) | 0.79 (≈ 1.95 µM)
CCCc1noc(C2=C(C)CS[C@@H]3[C@H](NC(=O)Cc4ccccc4)C(=O)N23)n1 | >100 | 1.04 (≈ 2.61 µM) | 
CC1=C(C(=O)O)N2C(=O)[C@@H](NC(=O)COc3ccccc3)[C@H]2SC1 | >100 | >34.84 | >34.84
COc1ccc(OCC(=O)N[C@@H]2C(=O)N3C(C(=O)OCc4ccccc4)=C(C)CS[C@H]23)cc1 | >100 | 2.53 (≈ 5.4 µM) | 1.54 (≈ 3.29 µM)
CC1=C(c2nc(C)no2)N2C(=O)[C@@H](NC(=O)OCC(C)(C)C)[C@H]2SC1 | >100 | 1.03 (≈ 2.81 µM) | 
COC(=O)C1=C(C)CS[C@@H]2[C@H](NC(=O)[C@@H](c3ccccc3)N(C)C)C(=O)N12 | >100 | >38.95 | >38.95
COC(=O)C1=C(C)CS[C@@H]2[C@H](NC(=O)COc3ccc(Cl)cc3)C(=O)N12 | >100 | 1.25 (≈ 3.15 µM) | 0.95 (≈ 2.39 µM)

Structure (SMILES) | MIC90 [1] [µg/mL] | MIC90 [2] [µg/mL] | MIC90 [3] [µg/mL]
COC(=O)C1=C(C)CS[C@@H]2[C@H](NC(=O)CCc3ccccc3)C(=O)N12 | >100 | 1.27 (≈ 3.52 µM) | 10.4 (≈ 28.9 µM)
CCCc1noc(C2=C(C)CS[C@@H]3[C@H](NC(=O)CCc4ccc(C)cc4)C(=O)N23)n1 | >100 | 2.32 (≈ 5.44 µM) | 0.98 (≈ 2.3 µM)
CC(=O)OCC1=C(C(=O)O)N2C(=O)[C@@H](NC(=O)Cc3cccs3)[C@H]2SC1 [CEPHALOTHIN] | >100 | >100 | 95.53 (≈ 241 µM)
CCCN(O)C(=O)C1=C(C)CS[C@@H]2[C@H](NC(=O)COc3ccccc3)C(=O)N12 | >100 | >40.55 | >40.55
CCCc1noc(C2=C(C)CS[C@@H]3[C@H](NC(=O)Cc4ccc(OC)cc4)C(=O)N23)n1 | >100 | 0.77 (≈ 1.8 µM) | 
CC1=CS[C@@H]2[C@H](NC(=O)COc3ccccc3)C(=O)N2[C@H]1COS(=O)(=O)c1ccc(Br)cc1 | >83.24 | >55.34 | >55.34
CC1=C(C(=O)O)N2C(=O)[C@@H](NC(=O)c3ccc(Cl)cc3)[C@H]2SC1 | >100 | >35.28 | >35.28
CC1=C(c2nc(C)no2)N2C(=O)[C@@H](NC(=O)[C@H](N)c3ccccc3)[C@H]2SC1 | >100 | 44.05 (≈ 114 µM) | 
CC1=C(c2nc(C)no2)N2C(=O)[C@@H](NC(=O)Cc3ccc(C)cc3)[C@H]2SC1 | >100 | 1.75 (≈ 4.55 µM) | 
CCCCOC(=O)C1=C(C)CS[C@@H]2[C@H](NC(=O)CCc3ccc(Cl)cc3)C(=O)N12 | >100 | 1.24 (≈ 2.84 µM) | 0.72 (≈ 1.65 µM)
COc1ccc(CCC(=O)N[C@@H]2C(=O)N3C(C(=O)OC4CCCC4)=C(C)CS[C@H]23)cc1 | 44.33 (≈ 99.7 µM) | 0.96 (≈ 2.16 µM) | 0.84 (≈ 1.89 µM)
CCCc1noc(C2=C(C)CS[C@@H]3[C@H](NC(=O)CCc4ccccc4Cl)C(=O)N23)n1 | >100 | 1.27 (≈ 2.84 µM) | 0.52 (≈ 1.16 µM)
CC1=C(C(=O)O)N2C(=O)[C@@H](NC(=O)CCc3ccc(Br)cc3)[C@H]2SC1 | 96.13 (≈ 226 µM) | >42.53 | >42.53
CCCc1noc(C2=C(C)CS[C@@H]3[C@H](NC(=O)COc4ccc(Cl)cc4)C(=O)N23)n1 | >100 | 3.87 (≈ 8.62 µM) | 1.36 (≈ 3.03 µM)
CCCOC(=O)C1=C(C)CS[C@@H]2[C@H](NC(=O)[C@H](N)c3ccccc3)C(=O)N12 | >100 | 15.46 (≈ 39.7 µM) | 
CC1=C(c2nc(C)no2)N2C(=O)[C@@H](NC(=O)Cc3ccc(Cl)cc3)[C@H]2SC1 | >100 | 1.13 (≈ 2.79 µM) | 
CCCc1noc(C2=C(C)CS[C@@H]3[C@H](NC(=O)Cc4ccc(C)cc4)C(=O)N23)n1 | >100 | 0.64 (≈ 1.55 µM) | 
CC1=C(c2nc(C)no2)N2C(=O)[C@@H](NC(=O)Cc3ccccc3)[C@H]2SC1 | >100 | 1.61 (≈ 4.35 µM) | 
CC1=C(c2nc(C)no2)N2C(=O)[C@@H](NC(=O)Cc3ccc(Cl)c(Cl)c3)[C@H]2SC1 | >100 | 0.28 (≈ 0.637 µM) | 
COC(=O)C1=C(C)CS[C@@H]2[C@H](NC(=O)[C@H](N)c3ccccc3)C(=O)N12 | >100 | 61.78 (≈ 171 µM) | 
COc1ccc(CC(=O)N[C@@H]2C(=O)N3C(c4nc(C)no4)=C(C)CS[C@H]23)cc1 | >100 | 3.25 (≈ 8.12 µM) | 
